In assay [1] the target is T1, P-selectin (Homo sapiens, UniProt P16109).
T1 sequence (P16109 whole entry): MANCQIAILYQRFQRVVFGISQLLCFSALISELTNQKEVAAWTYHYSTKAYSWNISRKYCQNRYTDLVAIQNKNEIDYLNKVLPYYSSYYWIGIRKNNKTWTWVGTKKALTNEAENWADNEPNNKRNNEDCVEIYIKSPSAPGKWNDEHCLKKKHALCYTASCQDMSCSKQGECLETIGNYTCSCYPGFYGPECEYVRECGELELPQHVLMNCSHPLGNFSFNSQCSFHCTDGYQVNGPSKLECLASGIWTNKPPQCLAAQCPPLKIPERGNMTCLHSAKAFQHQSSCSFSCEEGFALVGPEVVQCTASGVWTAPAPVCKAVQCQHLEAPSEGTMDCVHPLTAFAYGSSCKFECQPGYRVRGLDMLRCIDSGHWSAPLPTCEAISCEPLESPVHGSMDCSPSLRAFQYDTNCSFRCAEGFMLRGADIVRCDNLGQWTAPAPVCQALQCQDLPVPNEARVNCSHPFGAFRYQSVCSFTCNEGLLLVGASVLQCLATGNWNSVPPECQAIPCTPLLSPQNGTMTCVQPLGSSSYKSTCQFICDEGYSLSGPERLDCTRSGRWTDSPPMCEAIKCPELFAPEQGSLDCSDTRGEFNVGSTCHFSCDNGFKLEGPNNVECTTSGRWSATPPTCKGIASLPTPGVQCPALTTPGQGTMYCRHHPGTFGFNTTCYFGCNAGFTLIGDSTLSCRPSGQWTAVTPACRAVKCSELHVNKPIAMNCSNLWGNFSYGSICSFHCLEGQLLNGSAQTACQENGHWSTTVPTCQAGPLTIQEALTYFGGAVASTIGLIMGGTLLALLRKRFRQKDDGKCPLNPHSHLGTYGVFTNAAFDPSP
Kind of assay: Inhibitory activity against P-selectin using ELISA-based assay. A digest of the protocol: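 P-selectin–IgG chimera precomplexed with biotinylated goat F(ab')2 anti-human IgG and streptavidin–alkaline phosphatase, preincubated with compound 30 min RT in 50 mM imidazole pH 7.2, 1% BSA, 1 mM CaCl2. Mix added to sialyl Lewis^x pentaceramide-coated (40-100 pmol/well), BSA-blocked wells, 45 min 37 °C. p-Nitrophenyl phosphate read at 405 nm; chimera-free background subtracted; duplicate/triplicate; IC50 from % inhibition.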

Assay [2] has as its target T1, P-selectin. Kind of assay: Inhibitory activity against P-selectin using cell-selectin protein assay.
The target of assay [3] is T1, P-selectin. Kind of assay: Inhibitory activity against P-selectin using cell-cell assay; Not active. Type of assay: functional. The procedure, abridged:
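CHO cells stably transfected with human P-selectin, plated the day before, used as monolayers. Compounds added at 2× in cold RPMI, 20 min 4 °C; BCECF-AM-labelled HL60 cells (2 × 10⁶ cells/mL) then adhered 30 min at 4 °C. Unbound cells washed off, bound cells read by fluorescence; triplicates; IC50 by Probit analysis.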

Another assay concerns the target T2, E-selectin (Homo sapiens, UniProt P16581).
T2 sequence (P16581 whole entry): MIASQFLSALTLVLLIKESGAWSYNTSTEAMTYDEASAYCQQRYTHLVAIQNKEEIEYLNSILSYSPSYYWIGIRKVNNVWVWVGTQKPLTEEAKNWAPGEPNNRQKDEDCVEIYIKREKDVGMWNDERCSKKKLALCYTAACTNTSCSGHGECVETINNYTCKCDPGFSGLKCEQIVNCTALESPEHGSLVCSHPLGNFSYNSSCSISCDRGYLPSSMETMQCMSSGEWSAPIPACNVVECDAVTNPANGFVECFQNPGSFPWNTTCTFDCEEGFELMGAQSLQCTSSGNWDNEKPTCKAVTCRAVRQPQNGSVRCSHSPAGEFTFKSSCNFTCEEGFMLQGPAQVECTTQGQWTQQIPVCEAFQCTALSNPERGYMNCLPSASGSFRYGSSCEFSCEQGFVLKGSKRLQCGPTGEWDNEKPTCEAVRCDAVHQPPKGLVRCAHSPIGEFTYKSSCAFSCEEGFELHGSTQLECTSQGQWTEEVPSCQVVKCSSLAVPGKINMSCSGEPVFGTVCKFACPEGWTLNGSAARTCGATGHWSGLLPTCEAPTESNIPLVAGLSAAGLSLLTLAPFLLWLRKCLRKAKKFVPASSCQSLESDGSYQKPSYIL
Kind of assay: Inhibitory activity against Selectin E using cell-cell assay; Not active. It counts as functional. A digest of the protocol: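 HUVEC monolayers (≤4-5 passages, gelatin-coated wells) activated on assay day with 10 ng/mL IL-1β as native E-selectin source. Compounds at 2× in cold RPMI preincubated 20 min 4 °C in triplicate; BCECF-AM-labelled HL60 cells (2 × 10⁶ cells/mL) added, 30 min 4 °C. Unbound cells washed off, bound cells read by fluorescence; IC50 by Probit analysis.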

As to `O=C(O)/C=C/c1ccc(-c2nc(-c3ccc(/C=C/C(=O)NCCCc4ccccc4)cc3)c(-c3ccc(C4=NOC(C(=O)O)C4)cc3)[nH]2)cc1` (stereo not given), the IC50 (in general, the midpoint of a concentration-inhibition curve) at P-selectin [1] came out at 100 µM; against P-selectin [2], 21 µM.
In the same order, the values of `CCCCCCCCCCCCCCCCNC(=O)/C=C/c1ccc(-c2[nH]cnc2-c2ccc(/C=C/C(=O)O)cc2)cc1` are 17 µM and 40 µM.
`CCCCCCN(CCCCCC)C(=O)/C=C/c1ccc(-c2[nH]cnc2-c2ccc(/C=C/C(=O)O)cc2)cc1`: the 50% inhibitory concentration (IC50) result was “Not Active” on P-selectin [3], 21 µM against P-selectin [2] and “Not Active” against E-selectin.
For the molecule `CCCCCCCCCCCCCCCCNC(=O)/C=C/c1ccc(-c2[nH]c(-c3ccc(C4=NOC(C(=O)O)C4)cc3)nc2-c2ccc(/C=C/C(=O)O)cc2)cc1` (stereo not given), the results for the concentration for half-maximal inhibition (IC50) against P-selectin [1] and against P-selectin [2] were 0.29 µM and 9 µM, respectively.
Take `O=C(/C=C/c1ccc(-c2nc(-c3ccc(N4CCCC4)cc3)[nH]c2-c2ccc(C3=NOC(C(=O)O)C3)cc2)cc1)NCCCc1ccccc1` (stereo not given): the 50% inhibitory concentration (IC50) is 34 µM against P-selectin [1], “Not Active” at P-selectin [3] and 50 µM against P-selectin [2].
As for `CCCCCCCCCCCCCCCCNC(=O)/C=C/c1ccc(-c2[nH]c(-c3ccc(-c4cc(C(=O)O)on4)cc3)nc2-c2ccc(/C=C/C(=O)O)cc2)cc1`, the IC50 against P-selectin [1] was 0.13 µM; at P-selectin [2], 2.7 µM.
Take `CCCCCCCCCCCCNC(=O)/C=C/c1ccc(-c2[nH]c(-c3ccc(-c4cc(C(=O)O)on4)cc3)nc2-c2ccc(/C=C/C(=O)O)cc2)cc1`: the half-maximal inhibitory concentration (IC50) against P-selectin [1] is 3 µM; against P-selectin [2] it was 290 µM; against E-selectin, “Not Active”.
Take `CCCCCCCc1ccc(NC(=O)/C=C/c2ccc(-c3[nH]cnc3-c3ccc(/C=C/C(=O)O)cc3)cc2)cc1`: the IC50 against P-selectin [1] stood at 16 µM; against P-selectin [2], 44 µM.
As to `CC(=O)N[C@H]1[C@H]([C@H](O)[C@H](O)CO)O[C@@](O[C@H]2[C@@H](O)[C@@H](CO)O[C@@H](O[C@@H]([C@H](O[C@@H]3O[C@@H](C)[C@@H](O)[C@@H](O)[C@@H]3O)[C@H](C=O)NC(C)=O)[C@H](O)CO)[C@@H]2O)(C(=O)O)C[C@@H]1O` [SIALYL LEWIS X], on P-selectin [1], the IC50 is above 1 µM.

The record behind these values is ChEMBL document CHEMBL1134511, “Development of potent non-carbohydrate imidazole-based small molecule selectin inhibitors with antiinflammatory activity” (J Med Chem, 2001).
